Our source for the IC50 values is ChEMBL document CHEMBL1124071, “New human renin inhibitors containing an unnatural amino acid, norstatine” (J Med Chem, 1988).

Bounds are passed on as bounds.

Assay [1] concerns the target T1, Renin (Rattus norvegicus, UniProt P08424).
T1 sequence (P08424 whole entry): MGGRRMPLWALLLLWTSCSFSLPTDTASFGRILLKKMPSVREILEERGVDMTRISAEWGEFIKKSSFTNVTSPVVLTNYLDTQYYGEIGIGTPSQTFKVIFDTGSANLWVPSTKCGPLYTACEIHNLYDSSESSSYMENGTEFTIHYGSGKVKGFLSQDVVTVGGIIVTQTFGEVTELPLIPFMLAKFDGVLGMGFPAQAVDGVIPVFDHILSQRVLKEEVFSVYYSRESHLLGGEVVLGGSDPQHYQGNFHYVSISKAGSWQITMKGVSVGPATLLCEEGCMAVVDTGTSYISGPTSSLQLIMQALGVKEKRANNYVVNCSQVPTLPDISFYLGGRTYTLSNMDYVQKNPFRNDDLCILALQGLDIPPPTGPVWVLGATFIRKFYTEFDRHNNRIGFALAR
In words: Inhibitory concentration was measured against plasma renin from rat.

For assay [2], the target named is T2, Renin (Homo sapiens, UniProt P00797).
T2 sequence (P00797 whole entry): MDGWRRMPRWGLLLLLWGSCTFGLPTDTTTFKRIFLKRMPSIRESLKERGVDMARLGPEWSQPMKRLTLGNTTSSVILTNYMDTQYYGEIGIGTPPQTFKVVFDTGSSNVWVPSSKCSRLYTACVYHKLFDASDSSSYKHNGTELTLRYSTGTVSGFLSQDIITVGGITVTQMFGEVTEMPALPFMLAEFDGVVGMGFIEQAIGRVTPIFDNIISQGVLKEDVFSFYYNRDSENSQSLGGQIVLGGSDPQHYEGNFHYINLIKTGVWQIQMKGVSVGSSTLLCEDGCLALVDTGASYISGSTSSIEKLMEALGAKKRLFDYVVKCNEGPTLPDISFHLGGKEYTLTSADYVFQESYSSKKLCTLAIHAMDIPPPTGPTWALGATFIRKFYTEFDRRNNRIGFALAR
In words: Inhibitory concentration against human renin.

Assay [3] addresses T2, Renin. Nature of the assay: Inhibitory concentration was measured against plasma renin from human. The format is cell-free. A digest of the protocol:
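Human plasma containing EDTA-2Na (14 mM) and neomycin sulfate (0.3%) was mixed with 0.5 M phosphate buffer pH 7.0, Phe-Ala-Pro and inhibitor in DMSO. Incubation ran 60 min at 37 °C, then angiotensin I generated was quantified by radioimmunoassay. IC50 refers to inhibition of plasma renin activity.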

The next assay has as its target Renin (Canis familiaris). Nature of the assay: Inhibitory concentration was measured against plasma renin from dog.

As usually defined, the IC50 is the concentration needed to halve the response being measured. Higher therefore signals a need for much substance. As for `COC(=O)C(O)C(CC(C)C)NC(=O)C(Cc1c[nH]cn1)NC(=O)C(CC(=O)N(C)C)Cc1cccc2ccccc12` (stereo not given), the IC50 at Renin [1] was above 100000 nM; on Renin [2], 78 nM; against Renin [3] it was 25 nM; at Renin (Canis familiaris), 640 nM.

On Renin [2], `COC(=O)[C@@H](O)C(CC(C)C)NC(=O)C(Cc1c[nH]cn1)NC(=O)C(CC(=O)NCCc1ccccc1)Cc1cccc2ccccc12` (single isomer, unassigned; (+)) yielded an IC50 of 1300 nM.

Take `COC(=O)C(O)C(CC(C)C)NC(=O)C(Cc1c[nH]cn1)NC(=O)C(CC(=O)NCCc1ccccc1)Cc1cccc2ccccc12` (stereo in doubt): the IC50 at Renin [1] was above 100000 nM; at Renin [2], 78 nM; at Renin [3] it was 90 nM; against Renin (Canis familiaris), 2100 nM.

Take `COC(=O)[C@H](O)C(CC(C)C)NC(=O)C(Cc1cnc[nH]1)NC(=O)C(CC(=O)NCCc1ccccc1)Cc1cccc2ccccc12` (single isomer, unassigned; (+)): the IC50 against Renin [2] was 31 nM; at Renin [3] it was 77 nM.

As for `CC(C)CC(NC(=O)C(Cc1c[nH]cn1)NC(=O)C(CC(=O)N1CCOCC1)Cc1cccc2ccccc12)C(O)C(=O)NC(C)C` (stereo not given), the IC50 came out at 4400 nM against Renin [1], 130 nM at Renin [2], 130 nM at Renin [3] and 1100 nM on Renin (Canis familiaris).

Consider `COC(=O)C(O)C(CC(C)C)NC(=O)C(Cc1c[nH]cn1)NC(=O)C(CC(=O)NCCc1ccccc1)Cc1cccc2ccccc12` (stereo in doubt; 12), for which the IC50 on Renin [2] was above 100000 nM.

As for `CC(C)CC(NC(=O)C(Cc1cnc[nH]1)NC(=O)C(CC(=O)N1CCOCC1)Cc1cccc2ccccc12)C(O)CC(=O)OC(C)C` (stereo not given), the IC50 against Renin [1] was above 100000 nM; at Renin [2] it was 180 nM; at Renin [3], 66 nM; on Renin (Canis familiaris), 350 nM.
